# Diaph act CS = counter-screen for diaphorase-based assays: diaphorase activators and chemical reducers. activation factor at 20 µM. Diaphorase/resazurin coupled assay, resorufin fluorescence, 16 min; active compounds read high; 1 = vehicle wells, 0 = NADH-free wells. actives 0.005% (n = 190,000);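 active = diaphorase activity raised at least twofold by the compound at 20 µM; inactive = activation factor below 2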
#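 System – purified diaphorase enzyme from Clostridium kluyveri · Input – enzyme 0.07 U/mL final · Also added – final NADH 0.114 mM, resazurin 0.1 mM · Measured by – fluorescence of resorufin, 544 nm excitation, 590 nm emission · Timing – 16 min enzyme reaction, ambient temperature · Measure – resorufin increase flagging diaphorase activators or reducers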
# Diaph inh CS = inhibits diaphorase or chemically oxidizes, flagging diaphorase assay artifacts; diaphorase resazurin-to-resorufin fluorescence, NADH, 16 min; bacterial (C. kluyveri) enzyme, not human; inhibition, % at 20 µM; actives 0.69% (n = 190,000); AID 1217;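 active = primary screen inhibition at 20 µM above a set limit, cut at about 50% in these data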;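 also: plate controls were DMSO with full reaction for no effect and wells lacking NADH for full effect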
#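 Assay system: diaphorase enzyme from Clostridium kluyveri; Input: enzyme working solution with 0.14 U/mL diaphorase; Timing: 16 min at room temperature; Technique: resorufin fluorescence, excitation 544 nm, emission 590 nm; Benchmarks: positive control minus NADH, DMSO neutral control.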
# HKDC1 inh = blocks human hexokinase HKDC1 activity; inhibition, % at 20 µM; recombinant HKDC1, G6PDH/diaphorase resazurin coupled fluorescence; actives 0.16% (n = 340,000); Q2TB90;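 active = inhibition above about 35% when tested at 20 µM, limit read from the data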;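 also: plate controls were DMSO wells with enzyme for no effect and DMSO wells lacking enzyme for full effect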
# Target sequence (Q2TB90 whole entry, looked up): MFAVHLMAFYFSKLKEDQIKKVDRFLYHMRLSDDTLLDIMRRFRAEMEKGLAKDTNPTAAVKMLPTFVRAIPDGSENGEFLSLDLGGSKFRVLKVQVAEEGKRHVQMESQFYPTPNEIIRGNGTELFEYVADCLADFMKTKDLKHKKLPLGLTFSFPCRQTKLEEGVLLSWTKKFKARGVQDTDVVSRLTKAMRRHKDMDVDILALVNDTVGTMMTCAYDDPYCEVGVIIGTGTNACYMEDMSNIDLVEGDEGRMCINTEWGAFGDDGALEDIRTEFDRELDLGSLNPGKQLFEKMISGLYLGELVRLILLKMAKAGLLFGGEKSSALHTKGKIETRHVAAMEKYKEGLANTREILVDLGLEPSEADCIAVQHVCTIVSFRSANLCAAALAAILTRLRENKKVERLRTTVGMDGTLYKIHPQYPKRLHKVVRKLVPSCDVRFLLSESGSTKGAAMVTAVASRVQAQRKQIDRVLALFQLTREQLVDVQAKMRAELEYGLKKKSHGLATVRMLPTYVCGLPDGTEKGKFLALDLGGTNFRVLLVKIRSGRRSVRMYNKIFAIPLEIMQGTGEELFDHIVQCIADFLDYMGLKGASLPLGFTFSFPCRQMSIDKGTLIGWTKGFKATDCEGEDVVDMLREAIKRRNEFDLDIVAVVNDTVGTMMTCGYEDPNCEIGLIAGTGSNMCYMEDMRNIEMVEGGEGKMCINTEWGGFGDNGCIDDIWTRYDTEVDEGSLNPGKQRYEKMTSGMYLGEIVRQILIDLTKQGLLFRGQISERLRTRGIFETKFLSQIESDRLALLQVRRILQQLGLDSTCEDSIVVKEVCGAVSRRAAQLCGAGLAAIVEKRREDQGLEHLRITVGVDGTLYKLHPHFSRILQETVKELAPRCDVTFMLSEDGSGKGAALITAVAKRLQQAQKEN
#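 Test system: HK5 enzyme. Quantity: 5 µg/mL HK5 final. Reagent: glucose and ATP substrates. Schedule: 90 min reaction incubation at room temperature, dark. Technique: resazurin-to-resorufin fluorescence via G6PDH and diaphorase coupling, 525/613 nm. Control set: DMSO wells with and without enzyme mix.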
# G6PDH counter = L. mesenteroides G6PDH inhibition counter-screen; inhibition, % at 5 µM; Purified L. mesenteroides G6PDH, diaphorase/resazurin coupled fluorescence, 45 min; actives 0.12% (n = 200,000); AID 1020; in the data active = inhibition above about 50%
# PfGluPho inh = PfG6PD (Plasmodium falciparum) enzyme inhibition. PfGluPho enzyme, NADPH resazurin-diaphorase fluorescence. inhibition, % at 20 µM. actives 0.78% (n = 350,000). AID 504690;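 active = inhibition reaching at least a set limit at 20 µM in the primary screen, cut at about 59% in these data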;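 also: 0% = DMSO wells with substrate and 100% = DMSO wells lacking glucose-6-phosphate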
# Active calls of the source: *; nt = no result given. An excerpt weighted towards active compounds, which were near 1.2% of everything screened.
SMILES,Diaph act CS,Diaph inh CS,HKDC1 inh,G6PDH counter,PfGluPho inh
COc1nnc(-c2ccc(C)cc2)c2ccccc12,nt,nt,1.5,nt,-13.1
CC(C)(C)c1ccc(OCCCC(=O)Nc2nnc(C3CC3)s2)cc1,nt,nt,nt,nt,-13.3
CCOC(=O)c1ccc(N2C(=O)C=CC2=O)cc1,1,-0.8,-3.4,8.7,65.7*
Cc1cc(C(=O)Nc2sc3c(c2C#N)CCC3)no1,0.8,16.4,-3.1,-7.0,-4.8
CC(C)c1ccc(NC(=O)COC(=O)Cn2cnc3c2c(=O)n(C)c(=O)n3C)cc1,nt,nt,nt,nt,-2.2
O=C(NNC(=S)NC(=O)c1ccccc1[N+](=O)[O-])c1ccccc1O,0.4,59.3*,-27.8,5.4,-44.4
COc1ccc2cc(C(N)=O)/c(=N/NC(=O)c3ccco3)oc2c1,0.2,76.5*,2.7,-17.0,27.5
Cc1cc(O)c2c(c1)C(=O)c1cccc(O)c1C2=O,0.7,30.2,nt,23.7,nt
O=C(O)C(Cc1ccccc1)N1C(=O)CCC1=O (configuration not stated),1,2.6,3.1,8.5,-17.1
COCCCNC(=O)c1ccc2c3c(onc13)-c1ccccc1C2=O,nt,nt,22.7,nt,16.4
N=C1C=CC=C2C1=NC1(CCCCC1)N2O,0.4,64.1*,1.1,-23.5,23.2
Cc1cc(NC(=O)c2cccnc2)ccc1Br,nt,nt,-7.7,nt,8.6
CN(CC(=O)Nc1ccc(OC(F)(F)F)cc1)C(=O)c1ccccc1SCC(=O)N1CCCC1,nt,nt,-0.1,nt,-2.7
CC(=O)NC1C(=O)N(CCc2ccccc2)c2ccc(Br)cc21 (configuration not stated),0.9,14.1,-2.6,5.4,-2.1
CC1CCN(CCCn2c(=S)[nH]c3c(sc4ccccc43)c2=O)CC1,0.4,58.2*,-5.6,-1.1,25.0
Cc1cc(-c2n[nH]c(=S)n2/N=C/C=C/c2ccccc2)n[nH]1,0.5,50.0*,-10.3,6.1,25.1
Cc1ccc2cc(C(c3nnnn3CC3CCCO3)N3CCc4ccccc4C3)c(=O)[nH]c2c1 (configuration not stated),0.5,54.3*,13.8,-2.4,9.6
COc1cccc(/C=N/n2c(-c3n[nH]c4c3CCC4)n[nH]c2=S)c1O,0.4,58.3*,7.8,28.3,42.6
COc1ccc(NC(=O)CSc2nc3c(c(-c4cccs4)c2C#N)CN(C)CC3)cc1OC,0.4,56.7*,-1.3,14.2,42.8
COCCCn1c(=S)[nH]c2c(sc3ccccc32)c1=O,0.4,64.0*,-2.5,4.4,13.0
O=C(C[n+]1ccc(CCSc2ccc(F)cc2)cc1)c1ccccc1,1.2,-17.7,13.4,-0.5,70.2*
O=[N+]([O-])c1ccccc1OCCOCCOc1cccc2cccnc12,0.8,19.4,-7.4,-1.1,3.3
O=C(COc1ccccc1C(=O)N/N=C\c1ccc(O)c(O)c1)N/N=C/c1ccc(O)c(O)c1,0.3,69.8*,18.8,0.7,37.7
COCCn1c(SCC(=O)N(C)c2c(N)n(Cc3ccccc3)c(=O)[nH]c2=O)nnc1-c1cccc(C)c1,nt,nt,-5.8,nt,2.6
Cc1ccc(S(=O)(=O)N2CCCc3ccccc32)cc1,nt,nt,nt,nt,44.0
SMILES,Diaph act CS,Diaph inh CS,HKDC1 inh,G6PDH counter,PfGluPho inh
O=C(Nc1cc(S(=O)(=O)N2CCOCC2)ccc1Cl)c1ccncc1,nt,nt,-9.3,nt,1.7
Cc1cc(C)c2c(=O)n(CC(=O)NCCCN3CCN(c4ccccc4F)CC3)sc2n1,1,-0.6,-0.2,-7.9,98.5*
Cc1cc(N)ccc1N1CCCC1,0.9,14.3,15.1,30.1,88.2*
Cc1ccc(OC(C)C(=O)N2CCc3ccccc32)c([N+](=O)[O-])n1 (configuration not stated),nt,nt,nt,nt,-3.7
COc1ccc(NC(=O)C2C(=O)N(C)C3(C)CC2c2ccccc2O3)cc1 (configuration not stated),0.9,5.9,-0.6,1.8,8.0
CC(C)(C)c1ccc(C(=O)NNc2ncccc2-n2cccc2)cc1,nt,nt,1.6,nt,-0.1
CCOC(=O)CSc1nnc(-c2cc(OC)c(OC)c(OC)c2)o1,1,-3.5,1.1,6.2,-9.0
CN(Cc1ccc(Cl)c(Cl)c1)C(=O)C1CC(=O)N(c2ccc3c(c2)OCCO3)C1 (configuration not stated),nt,nt,nt,nt,-17.4
CCn1c(SCc2nc3sc(C(=O)O)c(C)c3c(=O)[nH]2)nc2ccccc21,0.4,60.9*,1.6,7.0,-5.7
Cc1nn(-c2ccccc2)c(C)c1/C=N/n1c(-c2ccncc2)n[nH]c1=S,0.2,79.5*,-1.9,0.8,36.8
CC(C)Oc1ccc(CCC(=O)N/N=C/c2ccc3c(c2)OCO3)cc1,nt,nt,6.9,nt,7.6
Cc1csc(SCC(=O)c2cc(C)n(Cc3cccs3)c2C)n1,0.9,13.4,8.2,1.1,0.0
Cc1oc2c(O)c(O)ccc2c(=O)c1-c1cnn(-c2ccccc2)c1,0.3,70.0*,9.3,14.9,-12.2
Cc1cccc2cc(C(c3nnnn3CC3CCCO3)N3CCCc4ccccc43)c(=O)[nH]c12 (configuration not stated),0.4,60.3*,0.9,5.0,-1.5
CCOC(=O)c1c2ccc(OCC(=O)N/N=C/c3ccccc3C(F)(F)F)cc2n2ccccc12,0.5,51.6*,nt,38.4,nt
O=C(O)CCCN1C(=O)/C(=C\c2ccco2)SC1=S,0.4,59.2*,5.4,14.1,-11.8
O=C(O)CCCn1c(=S)[nH]c2c(sc3ccc([N+](=O)[O-])cc32)c1=O,0.2,83.5*,-0.7,-3.8,-0.9
Cc1cc(C(=O)CSc2n[nH]c(-c3ccccc3F)n2)c(C)n1Cc1cccs1,0.5,50.3*,16.6,0.4,4.6
O=[N+]([O-])c1ccc(SCCc2ccccn2)cc1,nt,nt,0.2,nt,43.3
O=C1CCN2C=Nc3cccc4ccc1c2c34,0.2,76.6*,20.5,48.2,47.2
O=C1C=CC(=O)N1c1cccc(-c2ccccc2)c1,nt,nt,7.0,nt,97.9*
CSc1ccc(Cl)c(C(=O)NCCCn2ccnc2)c1,nt,nt,-4.4,nt,-9.9
CCC(CCC(=O)NNC(=O)Cc1ccc([N+](=O)[O-])cc1)C(=O)O (configuration not stated),nt,nt,-1.9,nt,7.9
Clc1ccc(COn2c(-c3ccc(Cl)cc3)nc3ccccc32)cc1,0.9,13.5,-0.9,0.5,30.8

# Screening data from PubChem.
